Assay: Cytotoxicity in HFF cells after 72 hrs by trypan blue exclusion assay
Type: cell-based
Settings: human
In short: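 Human normal fibroblasts, 2 × 10⁵ per well, seeded in RPMI 1640 with 10% fetal calf serum plus penicillin and streptomycin at 37 °C under CO₂. Compound added after 24 h. Living cells counted at 72 h by trypan blue exclusion, expressed as percent of control proliferation; GI50 derived.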

## CCCCOc1ccc(NC(=O)n2nc(N)c3cc(N)ccc32)cc1
  GI50 at 72 h: 32 µM
